Molecules are shown by their SMILES. Some results are limits rather than exact numbers.

The target of data set [1] is T1, Cholecystokinin receptor type A (Homo sapiens, UniProt P32238).
T1 sequence (P32238 whole entry): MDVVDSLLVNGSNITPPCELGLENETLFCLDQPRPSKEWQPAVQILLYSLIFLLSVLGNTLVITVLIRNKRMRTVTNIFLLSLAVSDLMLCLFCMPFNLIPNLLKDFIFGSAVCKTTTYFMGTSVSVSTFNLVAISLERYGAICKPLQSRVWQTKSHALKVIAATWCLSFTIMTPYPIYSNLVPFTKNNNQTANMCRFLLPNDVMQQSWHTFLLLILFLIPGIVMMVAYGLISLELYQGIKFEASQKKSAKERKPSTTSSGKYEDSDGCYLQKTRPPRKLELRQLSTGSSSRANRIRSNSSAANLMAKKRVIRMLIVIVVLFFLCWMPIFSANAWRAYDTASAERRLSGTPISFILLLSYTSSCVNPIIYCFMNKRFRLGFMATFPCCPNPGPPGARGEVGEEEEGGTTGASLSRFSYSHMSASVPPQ
Description: Agonist activity at human CCK1 receptor assessed as increase in CCK8-induced calcium release incubated in dark for 30 mins followed by light incubation for 30 mins measured by FLIPR assay. The class given is functional. The essentials: (§1)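 FLIPR functional assay in CHO cells expressing human CCK1R. Agonism expressed as % of the CCK-8 peptide response. Initial screen at 30 µM, with >30% counted as active. Actives then run as full dose–response. EC50 is the geometric mean of at least 2 independent experiments.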

The target of data set [2] is T2, Cholecystokinin receptor type A (Homo sapiens) (UniProt P32238).
T2 sequence (whole entry): T1 sequence (P32238 whole entry)
Description: Agonist activity at human CCK1 receptor assessed as increase in CCK8-induced calcium release incubated in dark for 30 mins followed by light incubation for 30 mins measured by FLIPR assay relative to CCK8. The class given is functional. The essentials: as §1

A short description of data set [3]: Intrinsic clearance in human microsomes. It counts as ADME, Microsome. Summed up: (§2)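 Intrinsic clearance measured in human liver microsomes. The free value is corrected for microsomal binding.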
The target of data set [4] is T1, Cholecystokinin receptor type A. The experiment in a line: Displacement of [125I]-CCK-8 from human CCK1 receptor expressed in CHO cells after 90 mins by liquid scintillation counting. In general terms: In a radioligand displacement assay an active substance lowers the binding of a labelled ligand.
Data set [5] is described as follows: Lipophilicity, log D of the compound at pH 7.4. It counts as physicochemical. The following applies: buffer, read-out: logD.
Data set [6] is described as follows: Free intrinsic clearance in human microsomes. The class given is ADME, Microsome. Summed up: as §2
In data set [7] the test system is Mus musculus. The experiment in a line: Antiobesity in C57Bl/6J mouse assessed as reduction in gall bladder weight at 0.6 mg/kg, po measured after 1 hr relative to control. It counts as functional. Further details: scale not given: the % may be the effect or the level left.
Data set [8] can be described thus: Drug excretion in Sprague-Dawley rat bile at 1 mg/kg, iv measured after 24 hrs. Further details: dose 1 mg/kg, route intravenous. Particulars: read-out: Ae. It counts as ADME, organism-based. Summed up: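 Bile-cannulated rats dosed iv at 1 mg/kg. Bile collected over 24 h and % of dose excreted into bile determined.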

The term EC50 denotes the concentration at which the effect is half-maximal. The term IC50 denotes the concentration needed to halve the response being measured. On to `O=C1C(Cc2c[nH]c3ccccc23)c2nnc(-c3ccccc3)n2-c2ccccc2N1CC(=O)N1CCCCC1Cc1ccccc1` (mixture of isomers), for which, in data set [1], the EC50 is 84.2 nM. For the same compound, in data set [2], the Efficacy came out at 78%. The same compound displayed a clearance in data set [3] of 146 µL/min/mg. This compound also yielded a 50% inhibitory concentration (IC50) in data set [4] of 44.7 nM.

As to `O=C1C(Cc2c[nH]c3ccccc23)c2nnc(-c3ccccc3)n2-c2ccccc2N1CC(=O)N1CCCCC1Cc1ccncc1` (mixture of isomers), in data set [1], the concentration giving a half-maximal response (EC50) amounted to 421 nM. Further, the Efficacy in data set [2] amounted to 89%. Further, the clearance in data set [3] is 111 µL/min/mg. Moreover, the IC50 in data set [4] worked out at 340 nM.

With `O=C1C(Cc2c[nH]c3ccccc23)c2nnc(-c3ccccc3)n2-c2ccccc2N1CC(=O)N1CCCCC1c1ccccc1` (mixture of isomers), the EC50 in data set [1] is 1670 nM. Also, in data set [2], the Efficacy came to 87%. Also, the IC50 in data set [4] came to 248 nM.

With `CCC1CCCCN1C(=O)CN1C(=O)C(Cc2c[nH]c3ccccc23)c2nnc(-c3ccccc3)n2-c2ccccc21` (mixture of isomers), the EC50 in data set [1] is 400 nM. For the same compound, in data set [2], the Efficacy is 78%. This compound also gave a clearance in data set [3] of over 300 µL/min/mg. The compound also displayed an IC50 in data set [4] of 36.9 nM.

Consider `COCCC1CCCCN1C(=O)CN1C(=O)C(Cc2c[nH]c3ccccc23)c2nnc(-c3ccccc3)n2-c2ccccc21` (mixture of isomers), for which the EC50 in data set [1] turned out to be 52.5 nM. Also, the Efficacy in data set [2] turned out to be 97%. The compound further yielded a clearance in data set [3] of over 300 µL/min/mg. Also, the half-inhibitory concentration (IC50) in data set [4] is 49.3 nM.

Turning to `O=C1C(Cc2c[nH]c3ccccc23)c2nnc(-c3ccccc3)n2-c2ccccc2N1CC(=O)N1CCCC1Cc1ccccn1` (mixture of isomers), the EC50 in data set [1] came to 560 nM. The Efficacy in data set [2] came to 86%. Besides, the clearance in data set [3] came to 212 µL/min/mg. In addition, the IC50 in data set [4] was determined as 373 nM.

One may read the logD as the decadic logarithm of the distribution of all forms, ionised or not, between an organic phase and buffer at a given pH. Turning to `COCCC1CCCCN1C(=O)CN1C(=O)[C@@H](Cc2n[nH]c3ccccc23)c2nnc(-c3ccccc3)n2-c2ccccc21` (single isomer, unassigned), the EC50 in data set [1] worked out at 2.7 nM. Moreover, the Efficacy in data set [2] came to 100%. Also, the logD in data set [5] amounted to 3.1. In addition, the CL free in data set [6] was determined as 154 µL/min/mg. Also, the Activity in data set [7] was 85%. For the same compound, the dose excreted at 24 h in data set [8] came out at 0.26%. This compound also showed an IC50 in data set [4] of 9.9 nM.

Consider `CC(C)N(Cc1ccccc1)C(=O)CN1C(=O)[C@@H](Cc2n[nH]c3ccccc23)c2nnc(-c3ccccc3)n2-c2ccccc21`, for which the EC50 in data set [1] was determined as 380 nM. Further, the Efficacy in data set [2] worked out at 72%. For the same compound, the logD in data set [5] came out at 4.7. This compound came in with an IC50 in data set [4] of 38.1 nM.

The values above are taken from ChEMBL document CHEMBL2016448, “Discovery of new piperidine amide triazolobenzodiazepinones as intestinal-selective CCK1 receptor agonists” (Bioorg Med Chem Lett, 2012).
